One block for each compound: values may come before it. Activity calls are given as the source filed them. The calls are words filed in the database; no cut-off is given here.
Legend:
Focal adhesion kinase 1 = Focal adhesion kinase 1 (Homo sapiens, UniProt Q05397); assay: Inhibition of FAK (unknown origin) using ULight-poly GT as substrate after 1.6 hrs by TR-FRET assay
[1] = (§1) Inhibition of colony formation in human HCT116 cells after 2 weeks by crystal violet staining-based assay; type: functional, cell-based; conditions: HCT-116, 336 h
Method in brief: (§2)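 Seeding: 250 cells per well for HCT-116, 300 for U87MG, MDA-MB-231 and PC-3; incubated overnight, then exposed to a range of concentrations for 2 weeks. Fixed in 4% paraformaldehyde 30 min at room temperature, stained with 0.1% crystal violet. Colonies over 50 cells counted; colony formation rate calculated; IC50 by nonlinear regression.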

HCT-116 [2] = assay: as §1; type: functional, cell-based; method in brief: as §2
U-87 MG [3] = assay: Induction of apoptosis in human U87MG cells assessed as viable cells at 0.3 uM after 24 hrs by Annexin V-PE/7-AAD staining-based FACS analysis (reference value: 96.7%); type: functional, U-87MG ATCC; conditions: read-out: Activity
[4] = Cell cycle arrest in human HCT116 cells assessed as accumulation at S phase at 0.4 uM after 24 hrs by propidium iodide staining-based flow cytometry (reference value: 17.7%); type: functional; conditions: HCT-116
Method in brief: (§3)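 Cells plated at 10^5 per well, left overnight, then exposed 24 h to compound or vehicle; stained 15 min at 37 °C with propidium iodide/Triton buffer; DNA content by flow cytometry, phase distribution fitted by Dean–Jett–Fox; HCT-116 at 0.3–0.5 μM, U87-MG at 0.3–3 μM; significance by unpaired Student's t test; one representative experiment.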

[5] = Antiproliferative activity against human PC3 cells after 48 hrs by WST-1 assay; type: functional, cell-based; conditions: PC-3, 48 h
Method in brief: (§4)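 Exponentially growing cells in DMEM/10% FBS seeded at 5 × 10^3 per well, left overnight, then exposed 48 h to compounds diluted from DMSO; WST-1 added for 2 h, absorbance at 450 nm (reference 620 nm); viability as ratio to DMSO controls; three independent experiments, triplicate points; IC50 by nonlinear regression (log inhibitor vs normalized response, variable slope).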

[6] = Antiinvasive activity in human U87MG cells after 24 hrs by matrigel assay; type: functional, U-87MG ATCC
Method in brief: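 U-87MG pre-exposed 24 h to compound or DMSO in 3% FBS, then 4 × 10^4 cells seeded in upper chamber of impedance-based CIM-16 plate (8 μm pore membrane) coated with Matrigel/collagen; lower chamber 10% FBS; cell index monitored at 37 °C, 5% CO2 for 12 h; slope (1/h) over set interval, DMSO slope set to 100; duplicate wells, repeated twice.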

U-87 MG [7] = assay: Reduction of cell adherence in human U87MG cells at 0.5 uM after 30 mins by toluidine blue staining-based […]; type: functional, U-87MG ATCC; set-up: scale not given: the % may be the effect or the level left
Method in brief: (§5)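 U87-MG cells grown in 10% serum, trypsinised, diluted to 100 000 cells/mL in 10% serum medium, then treated 30 min with compound or DMSO. 20 000 cells per well allowed to attach 1 h. Fixed in 4% paraformaldehyde 30 min, stained with 0.1% toluidine blue in 4% PFA 30 min, washed, OD read at 620 nm for attached cells.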

HCT-116 [8] = assay: Induction of apoptosis in human HCT116 cells assessed as late apoptotic cells at 0.4 uM after 24 hrs by Annexin V-PE/7-AAD staining-based FACS analysis (reference value: 1.22%); type: functional
U-87 MG [9] = assay: Induction of apoptosis in human U87MG cells assessed as early apoptotic cells at 0.3 uM after 24 hrs by Annexin V-PE/7-AAD staining-based FACS analysis (reference value: 0.691%); type: functional, U-87MG ATCC
U-87 MG [10] = assay: Induction of apoptosis in human U87MG cells assessed as late apoptotic cells at 0.3 uM after 24 hrs by Annexin V-PE/7-AAD staining-based FACS analysis (reference value: 1.59%); type: functional, U-87MG ATCC
MDA-MB-231 [11] = assay: Inhibition of colony formation in human MDA-MB-231 cells after 2 weeks by crystal violet staining-based assay; type: functional, cell-based; method in brief: as §2
[12] = Cell cycle arrest in human U87MG cells at < 0.3 uM after 24 hrs by propidium iodide staining-based flow cytometry; type: functional; conditions: U-87MG ATCC; method in brief: as §3
U-87 MG [13] = assay: Reduction of cell adherence in human U87MG cells after 30 mins by toluidine blue staining-based […]; type: functional; conditions: U-87MG ATCC; method in brief: as §5
[14] = (§6) Inhibition of colony formation in human PC3 cells after 2 weeks by crystal violet staining-based assay; type: functional, cell-based; conditions: PC-3, 336 h; method in brief: as §2
PC-3 = assay: as §6; type: functional, cell-based; method in brief: as §2
[15] = Cell cycle arrest in human HCT116 cells assessed as accumulation at G2/M phase at 0.4 uM after 24 hrs by propidium iodide staining-based flow cytometry (reference value: 14.6%); type: functional; conditions: HCT-116; method in brief: as §3
U-87MG ATCC [16] = assay: Antiinvasive activity in human U87MG cells after 30 mins by boyden chamber assay; type: functional, cell-based
[17] = Antimigratory activity in human U87MG cells at 0.4 uM […] by transwell membrane assay; type: functional, U-87MG ATCC
U-87 MG [18] = assay: Induction of apoptosis in human U87MG cells assessed as necrotic cells at 0.3 uM after 24 hrs by Annexin V-PE/7-AAD staining-based FACS analysis (reference value: 1.06%); type: functional, U-87MG ATCC
[19] = Cell cycle arrest in human HCT116 cells assessed as accumulation at G0/G1 phase at 0.4 uM after 24 hrs by propidium iodide staining-based flow cytometry (reference value: 63.8%); type: functional; conditions: HCT-116; method in brief: as §3
HCT-116 [20] = assay: Induction of apoptosis in human HCT116 cells assessed as necrotic cells at 0.4 uM after 24 hrs by Annexin V-PE/7-AAD staining-based FACS analysis (reference value: 0.885%); type: functional
HCT-116 [21] = assay: Induction of apoptosis in human HCT116 cells assessed as early apoptotic cells at 0.4 uM after 24 hrs by Annexin V-PE/7-AAD staining-based FACS analysis (reference value: 4.68%); type: functional
[22] = Antiproliferative activity against human HCT116 cells after 48 hrs by WST-1 assay; type: functional, cell-based; conditions: HCT-116, 48 h; method in brief: as §4
HCT-116 [23] = assay: Induction of apoptosis in human HCT116 cells assessed as viable cells at 0.4 uM after 24 hrs by Annexin V-PE/7-AAD staining-based FACS analysis (reference value: 93.2%); type: functional; conditions: HCT-116, 24 h, read-out: Activity
[24] = Cell cycle arrest in human HCT116 cells at < 0.4 uM after 24 hrs by propidium iodide staining-based flow cytometry; type: functional; conditions: HCT-116; method in brief: as §3
HCT-116 [25] = assay: Induction of apoptosis in human HCT116 cells at < 0.4 uM after 24 hrs by Annexin V-PE/7-AAD staining-based FACS analysis; type: functional, cell-based
[26] = (§7) Inhibition of colony formation in human U87MG cells after 2 weeks by crystal violet staining-based assay; type: functional, cell-based, U-87MG ATCC; conditions: U-87 MG, 336 h; method in brief: as §2
U-87MG ATCC [27] = assay: as §7; type: functional, cell-based; method in brief: as §2
MDA-MB-231 [28] = assay: Antiproliferative activity against human MDA-MB-231 cells after 48 hrs by WST-1 assay; type: functional, cell-based; conditions: MDA-MB-231, 48 h; method in brief: as §4
[29] = Antiproliferative activity against human U87MG cells after 48 hrs by WST-1 assay; type: functional, cell-based, U-87MG ATCC; conditions: U-87 MG; method in brief: as §4
U-87MG ATCC [30] = assay: Antimigratory activity in human U87MG cells after 30 mins by boyden chamber assay; type: functional, cell-based

Chain of Focal adhesion kinase 1 (Q05397 whole entry): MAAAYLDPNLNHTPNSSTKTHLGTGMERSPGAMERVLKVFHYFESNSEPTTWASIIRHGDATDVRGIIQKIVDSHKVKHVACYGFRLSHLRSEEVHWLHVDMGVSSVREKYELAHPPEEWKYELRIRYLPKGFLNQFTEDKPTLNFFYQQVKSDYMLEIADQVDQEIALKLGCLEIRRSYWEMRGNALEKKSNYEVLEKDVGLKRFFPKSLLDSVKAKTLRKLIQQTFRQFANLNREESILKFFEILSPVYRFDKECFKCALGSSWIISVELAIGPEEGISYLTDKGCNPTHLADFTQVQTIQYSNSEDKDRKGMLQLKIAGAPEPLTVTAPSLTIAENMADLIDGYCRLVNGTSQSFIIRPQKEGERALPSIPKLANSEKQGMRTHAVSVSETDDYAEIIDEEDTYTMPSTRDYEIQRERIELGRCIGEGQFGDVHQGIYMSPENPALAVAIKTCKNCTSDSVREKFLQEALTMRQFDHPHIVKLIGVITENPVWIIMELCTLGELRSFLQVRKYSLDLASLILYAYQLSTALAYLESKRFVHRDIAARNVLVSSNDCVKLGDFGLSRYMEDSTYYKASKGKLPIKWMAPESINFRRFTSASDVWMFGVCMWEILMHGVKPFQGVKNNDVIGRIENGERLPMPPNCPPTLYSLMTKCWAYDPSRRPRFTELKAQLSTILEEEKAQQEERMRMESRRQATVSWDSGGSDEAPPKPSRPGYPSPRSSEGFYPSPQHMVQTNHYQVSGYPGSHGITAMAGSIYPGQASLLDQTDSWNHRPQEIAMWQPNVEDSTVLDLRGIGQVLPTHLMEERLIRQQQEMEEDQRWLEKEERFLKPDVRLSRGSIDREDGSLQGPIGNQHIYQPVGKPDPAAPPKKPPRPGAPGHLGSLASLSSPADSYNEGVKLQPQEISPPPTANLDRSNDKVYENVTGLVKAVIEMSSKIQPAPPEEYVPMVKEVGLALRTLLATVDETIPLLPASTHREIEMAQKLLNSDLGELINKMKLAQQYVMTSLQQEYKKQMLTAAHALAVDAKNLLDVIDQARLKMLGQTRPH

- IC50 (Focal adhesion kinase 1): 870 nM
SMILES: COC(=O)c1cccc(Nc2nc(Nc3cc(OC)c(OC)c(OC)c3)nc3nccn23)c1

- IC50 (Focal adhesion kinase 1): 220 nM
SMILES: CNC(=O)c1ccccc1Nc1nc(Nc2ccc(CN)cc2)n2ccnc2n1

- IC50 (Focal adhesion kinase 1): 370 nM
SMILES: COC(=O)c1ccccc1Nc1nc(Nc2ccc(N3CCOCC3)cc2OC)nc2nccn12

- IC50 (Focal adhesion kinase 1): 240 nM
SMILES: COC(=O)c1ccccc1Nc1nc(Nc2ccc(CN)cc2)nc2nccn12

- IC50 (Focal adhesion kinase 1): 1120 nM
SMILES: CNC(=O)c1ccccc1Nc1nc(Nc2ccc(C#N)cc2)n2ccnc2n1

- IC50 (Focal adhesion kinase 1): 370 nM
SMILES: COC(=O)c1ccccc1Cc1nc(Nc2cc(OC)c(OC)c(OC)c2)nc2nccn12

- IC50 (Focal adhesion kinase 1): 1200 nM
SMILES: COC(=O)c1cccc(Nc2nc(Nc3cc(OC)c(OC)c(OC)c3)n3ccnc3n2)c1

- IC50 (Focal adhesion kinase 1): 1050 nM
SMILES: C=COC(=O)NCc1ccc(Nc2nc(Nc3ccccc3C(=O)OC)nc3nccn23)cc1

- IC50 (Focal adhesion kinase 1): 880 nM
SMILES: C=COC(=O)NCc1ccc(Nc2nc(Nc3ccccc3C(=O)NC)nc3nccn23)cc1

- IC50 (Focal adhesion kinase 1): 510 nM
SMILES: CNC(=O)c1ccccc1Nc1nc(Nc2ccc(N3CCOCC3)cc2OC)n2ccnc2n1

- IC50 [1]: 120 nM
- IC50 (Focal adhesion kinase 1): 120 nM
- IC50 (MDA-MB-231 [11]; MDA-MB-231, 336 h): 520 nM
- IC50 [14]: 1400 nM
- IC50 [26]: 220 nM
- IC50 (MDA-MB-231 [28]): 1080 nM
SMILES: CNC(=O)c1ccccc1Nc1nc(Nc2ccc(CN)cc2)nc2nccn12
- inhibition (HCT-116 [2]): Dose-dependent effect
- viability at 0.3 µM (U-87 MG [3]): 96.6%
- Activity [4]: 12.8%
- IC50 [5]: 1270 nM
- Activity [6]: 50%
- Activity (U-87 MG [7]): 50%
- Activity (HCT-116 [8]): 4.06%
- Activity (U-87 MG [9]): 1.37%
- Activity (U-87 MG [10]): 0.755%
- inhibition (MDA-MB-231 [11]): Dose-dependent effect
- Activity [12]: Active
- Activity (U-87 MG [13]): Dose-dependent effect
- inhibition (PC-3): Dose-dependent effect
- Activity [15]: 61%
- Activity (U-87MG ATCC [16]): Dose-dependent effect
- Activity [17]: 66.4%
- Activity (U-87 MG [18]): 1.26%
- Activity [19]: 24.4%
- Activity (HCT-116 [20]): 3.03%
- Activity (HCT-116 [21]): 4.24%
- IC50 [22]: 310 nM
- viability at 0.4 µM (HCT-116 [23]): 88.7%
- Activity [24]: Active
- Activity (HCT-116 [25]): inactive
- inhibition (U-87MG ATCC [27]): Dose-dependent effect
- IC50 [29]: 370 nM
- Activity (U-87MG ATCC [30]): Dose-dependent effect

- IC50 (Focal adhesion kinase 1): 920 nM
SMILES: CS(=O)(=O)Nc1ccccc1Nc1nc(Nc2ccc(C#N)cc2)nc2nccn12
